# Test results taken from ChEMBL document CHEMBL4665627 (Eur J Med Chem, 2019).
# Active and inactive are the calls of the source. The calls are words filed in the database; no cut-off is given here.
# Experiments:
# Candida albicans [1] = assay: Antifungal activity against Candida albicans assessed as inhibition of fungal growth after 24 hrs by CLSI protocol based two fold serial dilution method; type: functional
# Summary of the method: (§1)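 Two-fold serial broth dilution in 96-well plates following CLSI; MIC (mM) taken as the lowest concentration giving complete growth inhibition; MIC values from three independent experiments.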
# DNA [2] = assay: Binding affinity to Klebsiella pneumoniae DNA assessed as red shift in absorption spectra by UV-Vis spectroscopy; type: nucleic-acid assay
# Summary of the method: (§2)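 DNA isolated from K. pneumoniae held at fixed concentration while test compound is added in stepwise, proportional increments; UV-vis absorption spectra recorded, following the 260 nm DNA band.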
# Staphylococcus aureus [3] = assay: Antibacterial activity against Staphylococcus aureus assessed as inhibition of bacterial growth after 24 hrs by CLSI protocol based two fold serial dilution method; type: functional; summary of the method: as §1
# Candida tropicalis = assay: Antifungal activity against Candida tropicalis assessed as inhibition of fungal growth after 24 hrs by CLSI protocol based two fold serial dilution method; type: functional; summary of the method: as §1
# Pseudomonas aeruginosa [4] = assay: Antibacterial activity against Pseudomonas aeruginosa ATCC 27853 assessed as inhibition of bacterial growth after 24 hrs by CLSI protocol based two fold serial dilution method; type: functional; summary of the method: as §1
# DNA [5] = assay: Competitive binding affinity to Klebsiella pneumoniae DNA assessed as increase in DNA-NR probe absorption intensity at wavelength of 460 nm by UV spectroscopy; type: nucleic-acid assay
# Summary of the method: (§3)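 Competitive binding with neutral red as spectral probe on K. pneumoniae DNA, monitored by UV-vis absorption spectroscopy.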
# [6] = Cytotoxicity against mouse RAW264.7 cells assessed as cell viability at 128 ug/ml after 72 hrs by MTT assay relative to control; type: cell-based; details: at 128 µg/mL, read-out: Activity
# Summary of the method: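 RAW 264.7 mouse macrophage cells exposed to test compound; viability by colorimetric MTT proliferation assay; standard deviation from three independent experiments.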
# Escherichia coli [7] = assay: Antibacterial activity against Escherichia coli ATCC 25922 assessed as inhibition of bacterial growth after 24 hrs by CLSI protocol based two fold serial dilution method; type: functional; summary of the method: as §1
# Saccharomyces cerevisiae = assay: Inhibition of Saccharomyces cerevisiae CGMCC 2.145 chitin synthase at 300 ug/ml using GlcNAc and UDP-GlcNAc as substrate incubated for 60 mins by microplate reader analysis relative to control; details: dose 300.0 µg/ml
# Summary of the method: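 Chitin synthase inhibition ratio measured at 300 µg/mL test compound, relative to untreated control.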
# Escherichia coli [8] = assay: Synergistic antibacterial activity against Escherichia coli assessed as fractional inhibitory concentration index in presence of cefathiamidine by CLSI protocol based two fold serial dilution method; type: functional
# DNA [9] = assay: Binding affinity to Klebsiella pneumoniae DNA assessed as hyperchromic shift by UV-Vis spectroscopy; type: nucleic-acid assay; summary of the method: as §2
# Klebsiella pneumoniae [10] = assay: Antibacterial activity against Klebsiella pneumoniae measured every 24 hrs after 10 passages by serial dilution method; type: functional, organism-based
# Staphylococcus aureus [11] = assay: Antibacterial activity against methicillin-resistant Staphylococcus aureus assessed as bacterial growth inhibition in presence of cefathiamidine by CLSI protocol based two fold serial dilution method; type: functional
# Summary of the method: (§4)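 Checkerboard-type pairing, with each agent tested alone and combined by CLSI two-fold serial dilution. MICs are from three independent experiments. FIC index = (MIC of A combined/MIC of A alone) + (MIC of B combined/MIC of B alone). An index ≤1 is read as synergistic and 1–2 as additive.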
# DNA [12] = assay: Competitive binding affinity to Klebsiella pneumoniae DNA assessed as increase in DNA intercalation by measuring increase in absorbance at around 260 nm by UV spectroscopy; type: nucleic-acid assay; summary of the method: as §3
# Staphylococcus aureus [13] = assay: Antibacterial activity against Staphylococcus aureus assessed as bacterial growth inhibition in presence of cefathiamidine by CLSI protocol based two fold serial dilution method; type: functional; summary of the method: as §1
# Candida albicans [14] = assay: Antifungal activity against Candida albicans ATCC 90023 assessed as inhibition of fungal growth after 24 hrs by CLSI protocol based two fold serial dilution method; type: functional; summary of the method: as §1
# Escherichia coli [15] = assay: Antibacterial activity against Escherichia coli assessed as inhibition of bacterial growth after 24 hrs by CLSI protocol based two fold serial dilution method; type: functional; summary of the method: as §1
# DNA [16] = assay: Binding affinity to Klebsiella pneumoniae DNA assessed as increase in absorption peak of DNA by UV-Vis spectroscopy; type: nucleic-acid assay; summary of the method: as §2
# Staphylococcus aureus [17] = assay: Antibacterial activity against methicillin-resistant Staphylococcus aureus N315 assessed as inhibition of bacterial growth after 24 hrs by CLSI protocol based two fold serial dilution method; type: functional
# Staphylococcus aureus [18] = assay: Antibacterial activity against Staphylococcus aureus ATCC 25923 assessed as inhibition of bacterial growth after 24 hrs by CLSI protocol based two fold serial dilution method; type: functional; summary of the method: as §1
# Staphylococcus aureus [19] = assay: Antibacterial activity against Staphylococcus aureus ATCC 29213 assessed as inhibition of bacterial growth after 24 hrs by CLSI protocol based two fold serial dilution method; type: functional
# Staphylococcus aureus [20] = assay: Synergistic antibacterial activity against methicillin-resistant Staphylococcus aureus assessed as fractional inhibitory concentration index in presence of cefathiamidine by CLSI protocol based two fold serial dilution method; type: functional; summary of the method: as §4
# DNA [21] = assay: Binding affinity to Klebsiella pneumoniae DNA assessed as intercalating activity by measuring intrinsic binding constant by UV-Vis spectroscopy; type: nucleic-acid assay; summary of the method: as §2
# Candida parapsilosis = assay: Antifungal activity against Candida parapsilosis ATCC 22019 assessed as inhibition of fungal growth after 24 hrs by CLSI protocol based two fold serial dilution method; type: functional; details: Lodderomyces parapsilosis; summary of the method: as §1
# Aspergillus fumigatus = assay: Antifungal activity against Aspergillus fumigatus assessed as inhibition of fungal growth after 24 hrs by CLSI protocol based two fold serial dilution method; type: functional; summary of the method: as §1
# DNA [22] = assay: Competitive binding affinity to Klebsiella pneumoniae DNA assessed as intercalating activity by measuring decrease in DNA-NR probe absorption spectra at wavelength of 530 nm by UV spectroscopy; type: nucleic-acid assay; summary of the method: as §3
# Enterococcus faecalis = assay: Antibacterial activity against Enterococcus faecalis assessed as inhibition of bacterial growth after 24 hrs by CLSI protocol based two fold serial dilution method; type: functional; summary of the method: as §1
# Klebsiella pneumoniae [23] = assay: Antibacterial activity against Klebsiella pneumoniae assessed as inhibition of bacterial growth after 24 hrs by CLSI protocol based two fold serial dilution method; type: functional; summary of the method: as §1
# Klebsiella pneumoniae [24] = assay: Potentiation of cefathiamidine-induced antibacterial activity against Klebsiella pneumoniae assessed as fold reduction in cefathiamidine MIC by CLSI protocol based two fold serial dilution method; type: functional
# Klebsiella pneumoniae [25] = assay: Induction of membrane permeabilization in Klebsiella pneumoniae at 12 times MIC measured after 1 hr by propidium iodide staining based fluorescence assay; type: functional, organism-based
# DNA gyrase = DNA gyrase (Escherichia coli, UniProt P0AES4+P0AES6); assay: Inhibition of Escherichia coli DNA gyrase holoenzyme assessed as reduction in pBR322 DNA supercoiling using pBR322 plasmid DNA as substrate incubated for 90 mins in presence of ATP by ethidium bromide staining based agarose gel electrophoresis analysis; type: protein-complex assay
# Klebsiella pneumoniae [26] = assay: Antibacterial activity against Klebsiella pneumoniae assessed as bacterial growth inhibition in presence of cefathiamidine by CLSI protocol based two fold serial dilution method; type: functional; summary of the method: as §1
# Escherichia coli [27] = assay: Antibacterial activity against Escherichia coli assessed as bacterial growth inhibition in presence of cefathiamidine by CLSI protocol based two fold serial dilution method; type: functional; summary of the method: as §1
# Acinetobacter baumannii = assay: Antibacterial activity against Acinetobacter baumannii assessed as inhibition of bacterial growth after 24 hrs by CLSI protocol based two fold serial dilution method; type: functional; summary of the method: as §1
# Pseudomonas aeruginosa [28] = assay: Antibacterial activity against Pseudomonas aeruginosa assessed as inhibition of bacterial growth after 24 hrs by CLSI protocol based two fold serial dilution method; type: functional; summary of the method: as §1
# DNA [29] = assay: Binding affinity to Klebsiella pneumoniae DNA assessed as cleavage of DNA at 50 uM and pH 7.4 and 37 °C incubated for 6 hrs by gel electrophoresis analysis
# Klebsiella pneumoniae [30] = assay: Synergistic antibacterial activity against Klebsiella pneumoniae assessed as fractional inhibitory concentration index in presence of cefathiamidine by CLSI protocol based two fold serial dilution method; type: functional
# Staphylococcus aureus [31] = assay: Additive antibacterial activity against Staphylococcus aureus assessed as fractional inhibitory concentration index in presence of cefathiamidine by CLSI protocol based two fold serial dilution method; type: functional
# Klebsiella pneumoniae [32] = assay: Bactericidal activity against Klebsiella pneumoniae assessed as log reduction in viable bacteria at 4 times MIC incubated for 1 hr followed by plating on agar plate and measured after 24 hrs by time kill assay; type: functional
# Summary of the method: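 Time-kill kinetics for K. pneumoniae at 4 × MIC.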
# [33] = Inhibition of Saccharomyces cerevisiae CGMCC 2.145 chitin synthase using GlcNAc and UDP-GlcNAc as substrate incubated for 60 mins by microplate reader analysis
# Summary of the method: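 Chitin synthase IC50 determined from concentration–inhibition curves.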
structure (smiles),measurement,setting,value
CCn1cc(-c2csc(N)n2)c(=O)c2cc(F)c(N3CCN(CC#N)CC3)cc21,MIC,Candida albicans [1],10 µM
same,Activity,DNA [2],Active
same,MIC,Staphylococcus aureus [3],10 µM
same,MIC,Candida tropicalis,39 µM
same,MIC,Pseudomonas aeruginosa [4],19 µM
same,Activity,DNA [5],Active
same,"viability at 72 h, 128 ug/ml",[6],80.2%
same,MIC,Escherichia coli [7],10 µM
same,inhibition,Saccharomyces cerevisiae,64.6%
same,fractional inhibitory concentration index (FICI),Escherichia coli [8],0.73
same,Activity,DNA [9],Active
same,Activity,Klebsiella pneumoniae [10],Active
same,MIC,Staphylococcus aureus [11],2 µM
same,Activity,DNA [12],Active
same,MIC,Staphylococcus aureus [13],10 µM
same,MIC,Candida albicans [14],10 µM
same,MIC,Escherichia coli [15],39 µM
same,Activity,DNA [16],Active
same,MIC,Staphylococcus aureus [17],19 µM
same,MIC,Staphylococcus aureus [18],10 µM
same,MIC,Staphylococcus aureus [19],10 µM
same,fractional inhibitory concentration index (FICI),Staphylococcus aureus [20],0.61
same,K,DNA [21],1.43 10^4L/mol
same,MIC,Candida parapsilosis,19 µM
same,MIC,Aspergillus fumigatus,19 µM
same,Activity,DNA [22],Active
same,MIC,Enterococcus faecalis,19 µM
same,MIC,Klebsiella pneumoniae [23],5 µM
same,fold change (FC),Klebsiella pneumoniae [24],2
same,Activity,Klebsiella pneumoniae [25],Active
same,IC50,DNA gyrase,16.7 µM
same,MIC,Klebsiella pneumoniae [26],1 µM
same,MIC,Escherichia coli [27],10 µM
same,MIC,Acinetobacter baumannii,19 µM
same,MIC,Pseudomonas aeruginosa [28],19 µM
same,Activity,DNA [29],inactive
same,fractional inhibitory concentration index (FICI),Klebsiella pneumoniae [30],0.7
same,fractional inhibitory concentration index (FICI),Staphylococcus aureus [31],1.12
same,Activity,Klebsiella pneumoniae [32],>2.5 log10CFU/ml
same,IC50,[33],180 µM
